Experimental findings from ChEMBL document CHEMBL2046290, “Ureido-substituted sulfamates show potent carbonic anhydrase IX inhibitory and antiproliferative activities against breast cancer cell lines” (Bioorg Med Chem Lett, 2012) are described below.

In one test the target is Carbonic anhydrase 9 (Homo sapiens, UniProt Q16790). As to the kind of experiment: Inhibition of human carbonic anhydrase 9 preincubated for 15 mins measured for 10 to 100 sec using phenol red indicator-based stopped flow assay. In a few lines:
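In-house recombinant human enzyme; stopped-flow CO2 hydration at 1.7–17 mM CO2, with 0.2 mM phenol red read at 557 nm in 20 mM Hepes pH 7.5 and 20 mM Na2SO4. Inhibitor (diluted from 0.1 mM aqueous stock to 0.01 nM) preincubated with enzyme 15 min at room temperature. Initial rates taken over 10–100 s, uncatalysed rate subtracted. Ki by non-linear least squares, mean of at least three determinations.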

The test system of test [1] is MCF7. Nature of the test: Antiproliferative activity against human MCF7 cells after 5 days by SRB assay under hypoxic condition. Type of test: functional, cell-based. The procedure, abridged: (§1)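 MCF7 seeded at 3 × 10^3 per well, adhered 48 h, then equilibrated 6 h at 0.5% O2 in a hypoxia station. Compounds added in hypoxic medium across 0.1–100 μM. After 5 days, proliferation measured by SRB: cold 25% TCA fixation 1 h at 4 °C, SRB in 1% acetic acid 30 min, solubilised in 10 mM Tris pH 10.5, read at 540.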
For orientation: Sulforhodamine B stains cellular protein and so reports cell mass.

Test [2] deals with MCF7. As to the kind of experiment: Antiproliferative activity against human MCF7 cells at 10 uM after 5 days by SRB assay under hypoxic condition. Type of test: functional, cell-based. The procedure, abridged: as §1
For another test, the system named is MDA-MB-361. As to the kind of experiment: Antiproliferative activity against human MDA-MB-361 cells at 100 uM after 5 days by SRB assay under normoxic condition. Type of test: functional, cell-based. In a few lines: (§2)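 Cells seeded at 1 × 10^3 per well, adhered 48 h, medium removed, then exposed to compound at 100 μM. After 5 days, growth measured by SRB: fixed with cold 25% TCA 1 h at 4 °C, stained with SRB in 1% acetic acid 30 min at room temperature, dye solubilised in 10 mM Tris pH 10.5, read at 540. Values expressed relative to untreated control (1.0).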

Test [3] concerns MCF7. As to the kind of experiment: Antiproliferative activity against human MCF7 cells at 30 uM after 5 days by SRB assay under hypoxic condition. Type of test: functional, cell-based. The procedure, abridged:
as §1

For a further test, the system named is SK-BR-3. Nature of the test: Antiproliferative activity against human SKBR3 cells at 100 uM after 5 days by SRB assay under normoxic condition. Type of test: functional, cell-based. In a few lines: as §2
The test system of a further test is ZR-75-1. Nature of the test: Antiproliferative activity against human ZR-75-1 cells at 100 uM after 5 days by SRB assay under normoxic condition. It counts as functional, cell-based. In a few lines: as §2
The next test has as its system MCF-10A. Nature of the test: Antiproliferative activity against human MCF10A cells at 100 uM after 5 days by SRB assay under normoxic condition. It counts as functional, cell-based. In a few lines:
as §2

Activity calls are given as the source filed them. The rule behind the calls is not given here.

`NS(=O)(=O)Oc1ccc(NC(=O)NCCc2cccc3ccccc23)cc1`: the Ki on Carbonic anhydrase 9 amounted to 15 nM.
Turning to `NS(=O)(=O)Oc1ccc(NC(=O)Nc2ccc(F)cc2)cc1`, the Activity result with MCF7 [1] is “Dose-dependent effect”. Further, the result in the test on MCF7 [2], in the test on MDA-MB-361, in the test with MCF7 [3], with SK-BR-3, with ZR-75-1 and with MCF-10A was Active.
Turning to `CCOC(=O)c1ccccc1NC(=O)Nc1ccc(OS(N)(=O)=O)cc1`, the affinity at Carbonic anhydrase 9, expressed as Ki, was 8 nM.
As for `Cc1cc(C)cc(NC(=O)Nc2ccc(OS(N)(=O)=O)cc2)c1`, the outcome in the test on MCF7 [2], in the test on MDA-MB-361, in the test with MCF7 [3], with SK-BR-3, in the test on ZR-75-1 and with MCF-10A was Active.
Consider `CCOC(=O)c1ccc(NC(=O)Nc2ccc(OS(N)(=O)=O)cc2)cc1`, for which the inhibition constant Ki on Carbonic anhydrase 9 is 8 nM.
`COc1ccc(NC(=O)Nc2ccc(OS(N)(=O)=O)cc2)cc1`: the Activity result in the test with MCF7 [1] was “Dose-dependent effect”. For the same compound, the outcome in the test with MCF7 [2], with MDA-MB-361, with MCF7 [3], in the test with SK-BR-3, with ZR-75-1 and with MCF-10A was Active.
For the compound `NS(=O)(=O)Oc1ccc(NC(=O)Nc2c(F)c(F)c(F)c(F)c2F)cc1`, in the test on MCF7 [1], the Activity entry is “Dose-dependent effect”. The outcome in the test with MCF7 [2], in the test with MDA-MB-361, in the test on MCF7 [3], in the test with SK-BR-3, in the test with ZR-75-1 and with MCF-10A was Active.
Regarding `NS(=O)(=O)Oc1ccc(NC(=O)NCCc2ccccc2)cc1`, in the test with MCF7 [1], the Activity entry is “Dose-dependent effect”. The outcome in the test on MCF7 [2], with MDA-MB-361, with MCF7 [3], in the test with SK-BR-3, in the test on ZR-75-1 and in the test on MCF-10A was Active.
In the case of `CCOC(=O)c1cccc(NC(=O)Nc2ccc(OS(N)(=O)=O)cc2)c1`, the affinity on Carbonic anhydrase 9 corresponds to a Ki of 12 nM.
Regarding `NS(=O)(=O)Oc1ccc(NC(=O)Nc2ccc(Cl)cc2)cc1`, the Activity entry in the test on MCF7 [1] is “Dose-dependent effect”. Further, the result with MCF7 [2], in the test with MDA-MB-361, in the test with MCF7 [3], in the test on SK-BR-3, with ZR-75-1 and with MCF-10A was Active.
As for `NS(=O)(=O)Oc1ccc(NC(=O)Nc2ccc([N+](=O)[O-])cc2)cc1`, the Activity entry with MCF7 [1] is “Dose-dependent effect”. In addition, the outcome with MCF7 [2], with MDA-MB-361, in the test on MCF7 [3], in the test on SK-BR-3, with ZR-75-1 and with MCF-10A was Active.
`CN(C)c1ccc(NC(=O)Nc2ccc(OS(N)(=O)=O)cc2)cc1`: the Activity result in the test with MCF7 [1] was “Dose-dependent effect”. The result with MCF7 [2], with MDA-MB-361, with MCF7 [3], in the test on SK-BR-3, in the test on ZR-75-1 and in the test with MCF-10A was Active.
Consider `NS(=O)(=O)Oc1ccc(NC(=O)Nc2ccc(Cc3ccccc3)cc2)cc1`, for which, on Carbonic anhydrase 9, the Ki was 16 nM.
Still for that read-out and setting: with `CC(C)(C)OC(=O)N1CCC(NC(=O)Nc2ccc(OS(N)(=O)=O)cc2)CC1` the figure was 7 nM.
Consider `NS(=O)(=O)Oc1ccc(NC(=O)Nc2ccc(Oc3ccccc3)cc2)cc1`, for which, in the test with MCF7 [1], the Activity result is “Dose-dependent effect”. Besides, the outcome in the test with MCF7 [2], in the test on MDA-MB-361, in the test with MCF7 [3], with SK-BR-3, with ZR-75-1 and in the test on MCF-10A was Active.

The Ki is a dissociation constant, usually derived from enzyme kinetics or from competition with a known ligand. Read a low Ki as a stronger hold on the target.
